Source: ChEMBL document CHEMBL4177662, “Phosphamide-containing diphenylpyrimidine analogues (PA-DPPYs) as potent focal adhesion kinase (FAK) inhibitors with enhanced activity against pancreatic cancer cell lines” (Bioorg Med Chem, 2017)

What was measured:
ASPC1 [1] = test: Antiproliferative activity against human Aspc-1 cells assessed as cell viability at 8 uM after 48 hrs by MTT assay (reference value: 98.1%); assay type: functional; conditions: ASPC1, 48 h, read-out: Activity
ASPC1 [2] = test: Cell cycle arrest in human Aspc-1 cells assessed as accumulation at G2/M phase at 1 uM after 72 hrs by propidium iodide staining-based flow cytometry (reference value: 0.89%); assay type: functional
[3] = target: Tyrosine-protein kinase BTK (Homo sapiens) (UniProt Q06187); test: Inhibition of recombinant full length His-tagged human BTK cytoplasmic domain expressed in baculovirus expression system at 100 nM relative to control
Procedure, shortened: (§1)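 Percent inhibition of kinase activity at a single 100 nM test concentration, from an outsourced biochemical profiling screen.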

PANC-1 (human) [4] = test: Antiproliferative activity against human PANC-1 cells assessed as cell viability at 8 uM after 24 hrs by MTT assay (reference value: 100%); conditions: PANC-1, 24 h
ASPC1 [5] = test: Induction of apoptosis in human Aspc-1 cells assessed as late apoptotic cells at 10 uM after 72 hrs by Annexin V-FITC/propidium iodide staining-based flow cytometry (reference value: 0%); assay type: functional
Procedure, shortened: (§2)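 AsPC-1 cells (3 to 5×10^5 per well) were treated with DMSO solvent control or compound for 72 h in medium with 5% FBS. Cells were then stained with Annexin V-FITC and propidium iodide and analysed by flow cytometry. One representative experiment shown.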

BXPC-3 [6] = test: Antiproliferative activity against human BxPC3 cells assessed as cell viability at 0.5 uM after 24 hrs by MTT assay (reference value: 100%); assay type: functional; conditions: BXPC-3, 24 h, read-out: Activity
BXPC-3 [7] = test: Antiproliferative activity against human BxPC3 cells assessed as cell viability at 0.5 uM after 72 hrs by MTT assay (reference value: 97%); assay type: functional; conditions: BXPC-3, 72 h, read-out: Activity
ASPC1 [8] = test: Cell cycle arrest in human Aspc-1 cells assessed as accumulation at G2/M phase at 2.5 uM after 72 hrs by propidium iodide staining-based flow cytometry (reference value: 0.89%); assay type: functional
ASPC1 [9] = test: Antiproliferative activity against human Aspc-1 cells assessed as cell viability at 4 uM after 48 hrs by MTT assay (reference value: 98.1%); assay type: functional; conditions: ASPC1, 48 h, read-out: Activity
ASPC1 [10] = test: Induction of apoptosis in human Aspc-1 cells assessed as viable cells at 2.5 uM after 72 hrs by Annexin V-FITC/propidium iodide staining-based flow cytometry (reference value: 100%); assay type: functional; conditions: ASPC1, 72 h, read-out: Activity; procedure, shortened: as §2
ASPC1 [11] = test: Cell cycle arrest in human Aspc-1 cells assessed as accumulation at G0/G1 phase at 1 uM after 72 hrs by propidium iodide staining-based flow cytometry (reference value: 39.41%); assay type: functional
[12] = target: T1, Aurora kinase A (Homo sapiens) (UniProt O14965); test: Inhibition of recombinant full length His-tagged human Aurora A expressed in baculovirus expression system at 100 nM relative to control; procedure, shortened: as §1
T1 sequence (whole entry): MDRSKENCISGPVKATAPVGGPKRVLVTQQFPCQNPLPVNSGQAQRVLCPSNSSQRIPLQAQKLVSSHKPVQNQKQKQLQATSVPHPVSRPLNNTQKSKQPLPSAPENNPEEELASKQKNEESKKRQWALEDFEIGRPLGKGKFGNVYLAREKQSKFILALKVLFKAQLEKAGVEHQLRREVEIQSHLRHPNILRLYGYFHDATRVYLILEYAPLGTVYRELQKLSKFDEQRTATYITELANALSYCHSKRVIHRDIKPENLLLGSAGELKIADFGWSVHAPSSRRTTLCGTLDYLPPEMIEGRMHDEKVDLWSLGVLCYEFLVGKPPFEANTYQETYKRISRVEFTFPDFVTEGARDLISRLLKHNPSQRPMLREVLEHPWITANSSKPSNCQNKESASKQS

PANC-1 (human) [13] = test: Antiproliferative activity against human PANC-1 cells assessed as cell viability at 4 uM after 72 hrs by MTT assay (reference value: 97%); conditions: PANC-1, 72 h
ASPC1 [14] = test: Induction of apoptosis in human Aspc-1 cells assessed as late apoptotic cells at 5 uM after 72 hrs by Annexin V-FITC/propidium iodide staining-based flow cytometry (reference value: 0%); assay type: functional; procedure, shortened: as §2
ASPC1 [15] = test: Induction of apoptosis in human Aspc-1 cells assessed as early apoptotic cells at 2.5 uM after 72 hrs by Annexin V-FITC/propidium iodide staining-based flow cytometry (reference value: 0%); assay type: functional; procedure, shortened: as §2
BXPC-3 [16] = test: Antiproliferative activity against human BxPC3 cells assessed as cell viability at 0.5 uM after 48 hrs by MTT assay (reference value: 98.8%); assay type: functional; conditions: BXPC-3, 48 h, read-out: Activity
[17] = target: Tyrosine-protein kinase receptor UFO (Homo sapiens) (UniProt P30530); test: Inhibition of GST-tagged human AXL (473 end residues) at 100 nM relative to control
Procedure, shortened: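 SelectScreen biochemical kinase profiling service; percent inhibition of each kinase at a single compound concentration of 100 nM.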

PANC-1 (human) [18] = test: Antiproliferative activity against human PANC-1 cells assessed as cell viability at 4 uM after 48 hrs by MTT assay (reference value: 98.8%); conditions: PANC-1, 48 h
ASPC1 [19] = test: Antiproliferative activity against human Aspc-1 cells assessed as cell viability at 4 uM after 24 hrs by MTT assay (reference value: 100%); assay type: functional; conditions: ASPC1, 24 h, read-out: Activity
[20] = Antiproliferative activity against human HPDE6c7 cells after 72 hrs by MTT assay; assay type: cell-based; conditions: HPDE6c7, 72 h
Procedure, shortened: (§3)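 Cells grown in DMEM with 10% FBS and 1% penicillin-streptomycin at 37 °C, 5% CO2. Seeded at 4,000 to 5,000 cells/well, cultured one day, then exposed to compounds for 72 h at 1.25 to 40 μmol/L, five replicates per concentration. MTT absorbance read at 570 nm. IC50 from five-point dose-response curves; mean of at least three separate experiments.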

Focal adhesion kinase 1 = Focal adhesion kinase 1 (Homo sapiens, UniProt Q05397); test: Inhibition of recombinant human N-terminal His-tagged FAK cytoplasmic domain (393 to 698 residues) expressed in baculovirus infected sf9 cells assessed as reduction in autophosphorylation after 60 mins by ADP-Glo kinase assay
Procedure, shortened: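 ADP-Glo luminescence assay. The kinase reaction ran in 1× kinase buffer with compound at 1 to 200 nM, for 60 min at room temperature. ADP-Glo reagent was then added to stop the reaction and deplete leftover ATP (40 min, room temperature). Detection reagent converted ADP to ATP for luciferase read-out (30 min). IC50 from curve fitting, mean ± SE of three independent experiments.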

BXPC-3 [21] = test: Antiproliferative activity against human BxPC3 cells after 72 hrs by MTT assay; assay type: functional, cell-based; conditions: BXPC-3, 72 h; procedure, shortened: as §3
ASPC1 [22] = test: Antiproliferative activity against human Aspc-1 cells assessed as cell viability at 0.5 uM after 48 hrs by MTT assay (reference value: 98.1%); assay type: functional; conditions: ASPC1, 48 h, read-out: Activity
ASPC1 [23] = test: Cell cycle arrest in human Aspc-1 cells assessed as accumulation at G2/M phase at 5 uM after 72 hrs by propidium iodide staining-based flow cytometry (reference value: 0.89%); assay type: functional
PANC-1 = test: Antiproliferative activity against human PANC1 cells after 72 hrs by MTT assay; assay type: functional, cell-based; conditions: PANC-1, 72 h; procedure, shortened: as §3

Chain of Focal adhesion kinase 1 (Q05397 whole entry, the tested form may be a part): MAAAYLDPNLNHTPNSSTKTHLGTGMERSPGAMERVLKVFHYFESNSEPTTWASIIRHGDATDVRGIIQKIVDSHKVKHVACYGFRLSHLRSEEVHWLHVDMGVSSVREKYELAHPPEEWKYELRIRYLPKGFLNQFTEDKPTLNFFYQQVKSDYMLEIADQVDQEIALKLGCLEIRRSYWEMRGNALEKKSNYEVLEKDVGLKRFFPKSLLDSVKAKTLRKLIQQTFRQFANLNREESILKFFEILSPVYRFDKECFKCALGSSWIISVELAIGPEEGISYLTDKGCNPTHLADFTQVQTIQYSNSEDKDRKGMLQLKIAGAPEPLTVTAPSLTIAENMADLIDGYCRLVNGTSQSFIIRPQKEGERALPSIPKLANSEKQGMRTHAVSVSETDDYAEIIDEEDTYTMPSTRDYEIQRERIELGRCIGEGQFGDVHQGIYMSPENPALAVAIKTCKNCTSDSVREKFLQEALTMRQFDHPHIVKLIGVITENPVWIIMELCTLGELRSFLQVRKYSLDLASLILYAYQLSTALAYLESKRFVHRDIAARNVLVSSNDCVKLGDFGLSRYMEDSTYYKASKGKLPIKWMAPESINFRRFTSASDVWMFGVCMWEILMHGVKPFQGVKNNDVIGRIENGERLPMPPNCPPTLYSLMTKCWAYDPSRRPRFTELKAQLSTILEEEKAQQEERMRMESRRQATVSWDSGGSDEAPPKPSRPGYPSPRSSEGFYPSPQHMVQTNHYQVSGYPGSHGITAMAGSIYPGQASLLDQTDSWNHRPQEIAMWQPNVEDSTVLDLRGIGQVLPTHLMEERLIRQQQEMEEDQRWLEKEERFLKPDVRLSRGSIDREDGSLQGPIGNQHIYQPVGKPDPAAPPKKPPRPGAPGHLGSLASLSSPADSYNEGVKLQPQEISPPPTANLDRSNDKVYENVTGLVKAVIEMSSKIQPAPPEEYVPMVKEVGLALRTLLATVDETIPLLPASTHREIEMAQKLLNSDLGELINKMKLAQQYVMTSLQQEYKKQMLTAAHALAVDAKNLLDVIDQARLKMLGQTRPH
Chain of Tyrosine-protein kinase BTK (Homo sapiens) (Q06187 whole entry, the tested form may be a part): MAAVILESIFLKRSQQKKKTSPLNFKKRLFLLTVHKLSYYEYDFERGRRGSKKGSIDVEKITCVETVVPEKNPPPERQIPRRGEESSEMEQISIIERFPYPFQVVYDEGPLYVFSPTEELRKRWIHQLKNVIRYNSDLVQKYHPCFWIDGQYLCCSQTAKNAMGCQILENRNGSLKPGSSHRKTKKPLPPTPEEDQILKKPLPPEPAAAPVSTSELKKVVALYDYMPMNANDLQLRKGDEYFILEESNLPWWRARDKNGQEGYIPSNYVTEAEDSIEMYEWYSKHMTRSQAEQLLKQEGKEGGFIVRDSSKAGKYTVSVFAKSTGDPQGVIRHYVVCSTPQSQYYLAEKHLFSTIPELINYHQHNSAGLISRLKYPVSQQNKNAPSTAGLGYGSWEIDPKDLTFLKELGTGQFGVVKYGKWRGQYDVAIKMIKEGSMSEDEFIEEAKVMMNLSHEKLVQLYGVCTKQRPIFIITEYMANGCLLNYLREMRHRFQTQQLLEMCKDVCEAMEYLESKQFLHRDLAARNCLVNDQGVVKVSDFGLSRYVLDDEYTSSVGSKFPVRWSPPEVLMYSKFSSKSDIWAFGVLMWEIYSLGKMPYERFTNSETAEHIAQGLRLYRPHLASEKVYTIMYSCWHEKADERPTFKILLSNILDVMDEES
Chain of Tyrosine-protein kinase receptor UFO (Homo sapiens) (P30530 whole entry): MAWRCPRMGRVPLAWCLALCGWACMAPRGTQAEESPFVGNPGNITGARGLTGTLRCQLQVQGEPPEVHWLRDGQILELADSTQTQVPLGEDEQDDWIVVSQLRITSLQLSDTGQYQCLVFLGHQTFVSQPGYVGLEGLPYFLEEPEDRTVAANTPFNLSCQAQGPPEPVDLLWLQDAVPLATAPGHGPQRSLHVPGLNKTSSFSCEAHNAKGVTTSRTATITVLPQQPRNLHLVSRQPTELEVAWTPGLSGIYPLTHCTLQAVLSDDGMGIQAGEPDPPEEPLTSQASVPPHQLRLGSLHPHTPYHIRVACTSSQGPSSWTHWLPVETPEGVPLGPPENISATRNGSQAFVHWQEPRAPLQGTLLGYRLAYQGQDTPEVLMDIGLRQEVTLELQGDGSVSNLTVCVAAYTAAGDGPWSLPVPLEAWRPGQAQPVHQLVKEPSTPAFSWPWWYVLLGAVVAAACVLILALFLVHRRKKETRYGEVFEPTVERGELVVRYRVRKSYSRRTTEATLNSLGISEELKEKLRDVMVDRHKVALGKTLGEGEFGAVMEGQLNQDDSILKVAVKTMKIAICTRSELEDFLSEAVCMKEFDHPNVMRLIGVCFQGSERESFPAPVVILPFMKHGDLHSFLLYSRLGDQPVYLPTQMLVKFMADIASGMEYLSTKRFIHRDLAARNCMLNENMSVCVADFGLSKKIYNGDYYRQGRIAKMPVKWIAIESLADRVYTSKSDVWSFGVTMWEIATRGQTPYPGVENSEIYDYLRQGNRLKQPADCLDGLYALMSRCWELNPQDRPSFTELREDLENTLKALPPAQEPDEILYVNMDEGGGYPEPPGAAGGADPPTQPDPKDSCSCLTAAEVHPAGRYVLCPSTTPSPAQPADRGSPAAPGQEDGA

With `CCOP(=O)(CCCOc1ccc(Nc2ncc([N+](=O)[O-])c(Nc3ccccc3C(=O)NC)n2)cc1)N1CCOCC1` (stereo not given) the viability at 8 µM (ASPC1 [1]) was 30.2%, the Activity (ASPC1 [2]) was 13% and the inhibition [3] was 33%. For the same molecule, the viability at 8 µM (PANC-1 (human) [4]) was 87.3%, the Activity (ASPC1 [5]) was 75.3% and the viability at 0.5 µM (BXPC-3 [6]) was 98%. It also gave a viability at 0.5 µM (BXPC-3 [7]) of 69.8%, an Activity (ASPC1 [8]) of 16.54% and a viability at 4 µM (ASPC1 [9]) of 47.7%. The viability at 2.5 µM (ASPC1 [10]) was 55.3%, the Activity (ASPC1 [11]) was 38.6% and the inhibition [12] was 48%. It also gave a viability at 4 µM (PANC-1 (human) [13]) of 58.4%, an Activity (ASPC1 [14]) of 40.3% and an Activity (ASPC1 [15]) of 21%. It also gave a viability at 0.5 µM (BXPC-3 [16]) of 96.7%, an inhibition [17] of 60% and a viability at 4 µM (PANC-1 (human) [18]) of 61.6%. The viability at 4 µM (ASPC1 [19]) was 68%, the IC50 [20] was > 20000 nM and the IC50 (Focal adhesion kinase 1) was 4.65 nM. The IC50 (BXPC-3 [21]) was 570 nM, the viability at 0.5 µM (ASPC1 [22]) was 97.4% and the Activity (ASPC1 [23]) was 22.11%. The IC50 (PANC-1) was > 40000 nM.
